Source: PubChem BioAssay
Compounds with a hit are over-represented: about 2.7% of the library has one in this group of screens.
NadD inh = inhibitors of Staphylococcus aureus NadD | purified NadD enzyme, colorimetric absorbance read-out | 360,000 tested, 0.78% active | inhibition, % at 20 µM | AID 602399; in the data active = inhibition above about 26%
Rpn11 inh = inhibitors of human proteasome Rpn11; AID 588493; inhibition, % at 20 µM; human 26S proteasome, Ub4-pepOG fluorescence polarization; 20S core pre-blocked with epoxomicin; 360,000 tested, 0.59% active;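 active = inhibition at 20 µM, scaled to each plate's controls, above about 33%, limit read from the data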
HNF4A DNA FP = change in binding of human HNF4 alpha to DNA; HNF4a-FITC DNA binding, fluorescence polarization, 1 h; activity change, % at 10 µM; 360,000 tested, 0.3% active; in the data active = activity change above about 30%, passing the limit was not always enough
CSN deneddyl inh = blocks human CSN-mediated cullin deneddylation | 360,000 tested, 0.38% active | Purified CSN, SCF-Nedd8-OG deneddylation, fluorescence polarization | inhibition, % at 12.5 µM | Q92905;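 active = pattern-corrected inhibition above about 35%, with an unprinted fluorescence ratio check between 0.5 and 1.5, limit read from the data, passing the limit was not always enough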
Target sequence (Q92905 whole entry, looked up, one chain of several): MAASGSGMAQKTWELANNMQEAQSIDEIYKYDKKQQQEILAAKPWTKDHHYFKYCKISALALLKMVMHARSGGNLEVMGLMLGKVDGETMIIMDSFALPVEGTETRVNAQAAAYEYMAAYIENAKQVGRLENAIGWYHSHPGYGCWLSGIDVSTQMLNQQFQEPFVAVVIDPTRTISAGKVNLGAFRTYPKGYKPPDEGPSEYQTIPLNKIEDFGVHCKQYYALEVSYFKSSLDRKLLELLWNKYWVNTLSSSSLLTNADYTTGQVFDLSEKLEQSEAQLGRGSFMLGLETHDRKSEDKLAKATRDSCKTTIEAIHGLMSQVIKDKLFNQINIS
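Assay system: Purified human Csn5 enzyme expressed in HEK293T cells | Amount: Enzyme 0.24 nM | Measured by: Fluorescence polarization readout | Medium: Tris/NaCl/DTT buffer, pH 7.5 | Compound dosing: One concentration, 12.5 µM, 0.25% DMSO | Times: 90 min incubation of compound, enzyme and substrate at room temperature | Control set: no-enzyme wells high, enzyme-with-substrate wells low | Read-out: % inhibition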
PP1 counter = counter-screen for PP5 inhibitors: inhibitors of human PP1-alpha; P62136; purified PP1alpha, OMFP fluorescence; inhibition, % at 6.7 µM; 320,000 tested, 0.9% active; AID 2235;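 active = inhibition above the mean inhibition of all tested compounds plus 3 SD, computed separately for each screening campaign, cut at about 15% in these data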
Target sequence (P62136 whole entry, looked up): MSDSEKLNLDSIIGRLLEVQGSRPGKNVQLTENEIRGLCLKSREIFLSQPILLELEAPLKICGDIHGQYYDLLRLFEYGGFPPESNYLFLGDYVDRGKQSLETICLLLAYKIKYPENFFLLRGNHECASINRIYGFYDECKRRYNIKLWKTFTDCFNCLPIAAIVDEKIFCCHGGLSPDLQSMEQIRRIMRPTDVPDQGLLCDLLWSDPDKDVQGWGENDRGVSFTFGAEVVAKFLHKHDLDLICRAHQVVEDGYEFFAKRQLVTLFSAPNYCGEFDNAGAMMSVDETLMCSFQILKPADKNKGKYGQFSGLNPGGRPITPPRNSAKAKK
TPT1 inhibitor = inhibitors of Candida albicans tRNA 2'-phosphotransferase TPT1 | recombinant caTPT1, FP RNA substrate dephosphorylation | inhibition, % at 5 µM | 300,000 tested, 0.81% active | AID 1962;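 active = inhibition above the mean of all tested compounds plus 3 SD, set per screening campaign, cut at about 24% in these data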
PP1 confirm = confirmation of human PP1 phosphatase inhibitors; shares compounds with PP1 counter; purified PP1alpha, OMFP substrate fluorescence; inhibition, % at 6.7 µM; 1,900 tested, 52% active; AID 2358;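 active = mean PP1 inhibition above a set limit taken from the earlier primary screen, cut at about 15% in these data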
PP5 inh counter = PP5 phosphatase inhibition, counter-screen for PP1 inhibitors | shares compounds with PP1 counter | purified PP5c, OMFP fluorescence | inhibition, % at 6.7 µM | 1,900 tested, 4% active | AID 2360;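 active = mean PP5 inhibition over triplicate wells above about 9.5% taken from the earlier PP1 screen, limit read from the data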
Hits are given with their value; 0 = inactive; - = no result shown.

SMILES | NadD inh | Rpn11 inh | HNF4A DNA FP | CSN deneddyl inh | PP1 counter | TPT1 inhibitor | PP1 confirm | PP5 inh counter
COc1ccc(C(=O)NCCCNC(=O)c2ccccn2)cc1 | 0 | 0 | 0 | 0 | 0 | 0 | - | -
Nc1ccc(C(=O)N/N=C/c2ccc(N3CCOCC3)s2)cc1 | 0 | 0 | 0 | 0 | - | - | - | -
Cc1ccc2nc(-c3ccc(SCC(=O)Nc4nnc(C)s4)nc3)[nH]c2c1 | 0 | 0 | 0 | 0 | 20 | 0 | 25 | 0
Cc1ccc(S(=O)(=O)N2[C@@H](c3cccc(Cl)c3)C(C(=O)O)=CC[C@H]2c2ccc(Cl)cc2)cc1 | 0 | 0 | 0 | 0 | 19 | 0 | 0 | 0
O=C1C(Cc2ccccc2)Nc2ncnc(N3CCN(c4ccccc4)CC3)c2N1Cc1ccccc1 (centres undefined) | 0 | 0 | 0 | 0 | 0 | 0 | - | -
C(#Cc1ccccc1)C[N+]1(CC#Cc2ccccc2)CCCC1 | 0 | 0 | 0 | 0 | 0 | 0 | - | -
O=C(CN1C(=O)NC2(CCCC2)C1=O)Nc1nc2ccccc2[nH]1 | 0 | 0 | 0 | 0 | 0 | 0 | - | -
CCc1ccc(NC(=O)Cn2c(=O)c3cccn3c3ccccc32)cc1 | 0 | 0 | 0 | 0 | 22.0 | 0 | 18.0 | 0
O=C1N=C(N2CCC(Cc3ccccc3)CC2)S/C1=C/c1cn[nH]c1-c1ccccc1 | 41.2 | 0 | 0 | 0 | 20.8 | 0 | 0 | 0
CCCCC[C@H](O)/C=C/[C@@H]1[C@@H](C/C=C\CCCC(=O)OC)[C@@H](O)C[C@H]1O | 0 | 0 | 0 | 0 | 46 | 0 | 43 | 0
COc1ccc(-c2cc(-c3ccc(O)cc3)nc(N)c2C#N)cc1OC | 0 | 0 | 0 | 0 | 0 | 0 | - | -
COc1ccc(NC(=S)NC(=O)c2cncc(Br)c2)c(OC)c1 | 0 | 0 | 0 | 0 | 0 | 0 | - | -
CCN(Cc1ccccc1)C(=O)c1c(-c2ccccc2Cl)noc1C | 0 | 0 | 0 | 0 | 0 | 0 | - | -
CCCOc1ccc(C(C)=O)cc1CSc1nc(O)cc(=O)[nH]1 | 0 | 0 | 0 | 0 | 19 | 0 | 0 | 0
CCC(=O)Nc1cccc(C2=NOC3(C2)C[C@@H](C(N)=O)N(C(=O)C(c2ccccc2)c2ccccc2)C3)c1 (some centres undefined) | 0 | 0 | 0 | 0 | 0 | 0 | - | -
N=C1C(c2nc3ccccc3s2)=C(O)CN1NC(=O)c1ccccc1[N+](=O)[O-] | 0 | 0 | 0 | 0 | 21.4 | 0 | 25.3 | 0
C/C(=N\Nc1ccc(C)c(Cl)c1)c1cccnc1 | 0 | 0 | 0 | 0 | 0 | 0 | - | -
C#Cc1ccc(CN2CCN(CCCc3ccccc3)C(CCO)C2)cc1 (centres undefined) | 0 | 0 | 0 | 0 | 0 | 0 | - | -
O=C(Nc1ccccc1)c1cc2ccccc2o1 | 0 | 0 | 0 | 0 | 0 | 0 | - | -
Cc1ccc(-c2c(C)sc(NC(=O)C3C4CCC(O4)C3C(=O)O)c2C(=O)OC(C)C)cc1 (centres undefined) | 0 | 0 | 0 | 0 | 0 | 0 | - | -
COC(=O)[C@@]1(C)[C@H]2C(=O)N(C)C(=O)[C@H]2[C@H]2CN=C(SCc3ccc(Cl)cc3)N21 | 0 | 0 | 0 | 0 | - | - | - | -
Cc1cccc(OCCn2ccnc2)c1 | 0 | 0 | 0 | 0 | 0 | 0 | - | -
CCOC1=C2CN(S(=O)(=O)c3ccc(C)cc3)[C@@H](c3cccs3)C[C@H]2[C@H]2C(=O)N(c3ccccc3)C(=O)[C@H]2C1 | 0 | 0 | 0 | 0 | - | - | - | -
O=C(O)CN1C(=O)/C(=C\c2cccc(OC(=O)c3ccco3)c2)SC1=S | 0 | 0 | 0 | 0 | 0 | 0 | - | -
CC(C)(C)S(=O)N1Cc2cc(C(=O)NCCCN3CCOCC3)nc(-c3cccc(-c4cc5ccccc5o4)c3)c2[C@@H]1CCO (some centres undefined) | 0 | 0 | 0 | 0 | - | - | - | -
SMILES | NadD inh | Rpn11 inh | HNF4A DNA FP | CSN deneddyl inh | PP1 counter | TPT1 inhibitor | PP1 confirm | PP5 inh counter
Cc1noc(/C=C/c2ccco2)c1S(=O)(=O)N1CCC(C(=O)N(C)Cc2ccccc2)CC1 | 0 | 0 | 0 | 0 | 19 | 0 | 0 | 0
O=C(Nc1nnc(-c2ccc(Cl)cc2)o1)c1nc2ccccc2s1 | 0 | 0 | 0 | 0 | 22 | 0 | 26 | 0
CCCN(CCC)S(=O)(=O)c1ccc(C(=O)Nc2nnc(CSC)o2)cc1 | 0 | 0 | 0 | 0 | 23.7 | 0 | 21.7 | 0
N#Cc1ccc(CSc2nnc(NC(=O)c3ccc4ncsc4c3)s2)cc1 | 0 | 0 | 0 | 0 | 23.9 | 0 | 48.8 | 0
Cc1cccc(N2CC(C(=O)Nc3nnc(SCC(=O)NCC4CCCO4)s3)CC2=O)c1 (centres undefined) | 0 | 0 | 0 | 0 | 0 | 0 | - | -
CCOC(=O)C1CCCN(c2ccc(NC(=O)c3snc4c(=O)[nH]cnc34)cc2)C1 (centres undefined) | 0 | 0 | 0 | 0 | 23 | 0 | 26 | 0
NCc1csc(Nc2ccc(C(=O)c3ccccc3)cc2)n1 | 0 | 0 | 0 | 0 | - | - | - | -
O=c1[nH]c(NNC(=S)NC2CCCCC2)nc2c1C1(CCCC1)Cc1ccccc1-2 | 0 | 0 | 0 | 0 | 18.5 | 0 | 0 | 0
O=c1ccc2cc3c([nH]c4ccc(Br)cc43)oc-2c1O | 0 | 46 | 0 | 0 | 58 | 0 | 37 | 0
CCOc1ccc(NC(=O)CN(C)C(=O)Cn2c(=O)oc3ccccc32)cc1OCC | 0 | 0 | 0 | 0 | 41.2 | 0 | 0 | 0
COc1cc2ccccc2cc1C(=O)NC1CCC(C)CC1 (centres undefined) | 0 | 0 | 0 | 0 | - | - | - | -
COc1cc(C(c2c(C(=O)O)[nH]c3ccccc23)c2c(C(=O)O)[nH]c3ccccc23)ccc1OCc1ccccc1 | 0 | 0 | 0 | 0 | 19 | 0 | 15 | 0
O=C(COc1ccc(-c2ccccc2)cc1)N/N=C/c1ccccc1Br | 0 | 0 | 0 | 0 | 17.8 | 0 | 0 | 0
O=C(N/N=C\c1ccc(CNS(=O)(=O)c2ccccc2)o1)C(=O)Nc1ccc(F)cc1 | 0 | 0 | 0 | 0 | 0 | 0 | - | -
c1ccc2c(c1)nnn2Cn1nnc2ccccc21 | 0 | 0 | 0 | 0 | - | - | - | -
COc1ccc(C2=CC3=CC(=O)C(C)(O)C(=O)C3=CO2)cc1 (centres undefined) | - | - | - | - | 17.8 | 0 | 0 | 0
CCCCN(CC)S(=O)(=O)c1ccc(C(=O)Nc2nnc(CSC)o2)cc1 | 0 | 0 | 0 | 0 | 29.2 | 0 | 20.1 | 0
CCOC(=O)CC(=O)CSc1nc(-c2cccnc2)cc(C)c1C#N | 0 | 0 | 0 | 0 | 0 | 0 | - | -
COc1ccc(C2=NN(C(=O)CCCC(=O)O)C(c3cn(-c4ccccc4)nc3-c3ccccc3)C2)cc1 (centres undefined) | 0 | 0 | 0 | 0 | 29 | 0 | 18 | 0
COCCNC(=O)C1(C)CCN(C(=O)COc2ccc(Cl)cc2Cl)C1 (centres undefined) | 0 | 0 | 0 | 0 | - | - | - | -
CCOC(=O)C(C)(C)Oc1cccc2c1S(=O)(=O)c1ccccc1-2 | 0 | 0 | 0 | 0 | 0 | 0 | - | -
